Source: article PMC7686114 (Bioorganic chemistry, 2020)
Entries after “also recorded” stand apart in the source; their conditions may differ. Read-outs that look alike come from different tables or passages of the source. Each block holds one compound with its values, some of them ahead of it.

Assays:
PDE4B2 = PDE4B2 (Homo sapiens, UniProt Q07343); assay: PDE isoform selectivity, IMAP FP assay; type: biochemical; conditions: read-out: % inhibition at 50 μM, PDE4B2 (cAMP)
Method in brief: (§1)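 Recombinant PDE enzymes were used at concentrations set empirically to give EC80 activity, in 10 mM Tris-HCl pH 7.4, 10 mM MgCl2, 0.1 mg/mL BSA. Test compound was preincubated with enzyme for 60 min at 30°C. TAMRA-cGMP (ex530/em590) or FAM-cAMP (ex485/em530), 50 nmol/L final, was then added for 30 min at 30°C. IMAP binding reagent followed for 10 min at 30°C, and fluorescence polarization was read.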

PDE7A = PDE7A (Homo sapiens, UniProt Q13946); assay: PDE isoform selectivity, IMAP FP assay; type: biochemical; conditions: read-out: % inhibition at 50 μM, PDE7A (cAMP)
Sequence of PDE7A (Q13946 whole entry, canonical isoform): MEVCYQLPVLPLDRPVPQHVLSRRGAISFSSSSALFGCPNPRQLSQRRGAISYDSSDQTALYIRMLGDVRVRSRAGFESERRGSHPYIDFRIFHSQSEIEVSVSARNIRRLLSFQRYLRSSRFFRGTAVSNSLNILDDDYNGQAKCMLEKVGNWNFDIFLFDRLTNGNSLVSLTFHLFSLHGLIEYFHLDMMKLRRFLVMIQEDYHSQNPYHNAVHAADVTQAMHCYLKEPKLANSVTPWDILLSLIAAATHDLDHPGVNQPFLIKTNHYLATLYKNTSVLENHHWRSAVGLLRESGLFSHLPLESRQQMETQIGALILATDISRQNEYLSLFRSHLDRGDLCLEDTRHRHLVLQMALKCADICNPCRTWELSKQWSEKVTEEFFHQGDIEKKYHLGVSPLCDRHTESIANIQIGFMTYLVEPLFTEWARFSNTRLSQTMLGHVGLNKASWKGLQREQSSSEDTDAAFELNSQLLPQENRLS
Method in brief: as §1

PDE3A = PDE3A (Homo sapiens, UniProt Q14432); assay: PDE isoform selectivity, IMAP FP assay; type: biochemical
Sequence of PDE3A (Q14432 whole entry, canonical isoform): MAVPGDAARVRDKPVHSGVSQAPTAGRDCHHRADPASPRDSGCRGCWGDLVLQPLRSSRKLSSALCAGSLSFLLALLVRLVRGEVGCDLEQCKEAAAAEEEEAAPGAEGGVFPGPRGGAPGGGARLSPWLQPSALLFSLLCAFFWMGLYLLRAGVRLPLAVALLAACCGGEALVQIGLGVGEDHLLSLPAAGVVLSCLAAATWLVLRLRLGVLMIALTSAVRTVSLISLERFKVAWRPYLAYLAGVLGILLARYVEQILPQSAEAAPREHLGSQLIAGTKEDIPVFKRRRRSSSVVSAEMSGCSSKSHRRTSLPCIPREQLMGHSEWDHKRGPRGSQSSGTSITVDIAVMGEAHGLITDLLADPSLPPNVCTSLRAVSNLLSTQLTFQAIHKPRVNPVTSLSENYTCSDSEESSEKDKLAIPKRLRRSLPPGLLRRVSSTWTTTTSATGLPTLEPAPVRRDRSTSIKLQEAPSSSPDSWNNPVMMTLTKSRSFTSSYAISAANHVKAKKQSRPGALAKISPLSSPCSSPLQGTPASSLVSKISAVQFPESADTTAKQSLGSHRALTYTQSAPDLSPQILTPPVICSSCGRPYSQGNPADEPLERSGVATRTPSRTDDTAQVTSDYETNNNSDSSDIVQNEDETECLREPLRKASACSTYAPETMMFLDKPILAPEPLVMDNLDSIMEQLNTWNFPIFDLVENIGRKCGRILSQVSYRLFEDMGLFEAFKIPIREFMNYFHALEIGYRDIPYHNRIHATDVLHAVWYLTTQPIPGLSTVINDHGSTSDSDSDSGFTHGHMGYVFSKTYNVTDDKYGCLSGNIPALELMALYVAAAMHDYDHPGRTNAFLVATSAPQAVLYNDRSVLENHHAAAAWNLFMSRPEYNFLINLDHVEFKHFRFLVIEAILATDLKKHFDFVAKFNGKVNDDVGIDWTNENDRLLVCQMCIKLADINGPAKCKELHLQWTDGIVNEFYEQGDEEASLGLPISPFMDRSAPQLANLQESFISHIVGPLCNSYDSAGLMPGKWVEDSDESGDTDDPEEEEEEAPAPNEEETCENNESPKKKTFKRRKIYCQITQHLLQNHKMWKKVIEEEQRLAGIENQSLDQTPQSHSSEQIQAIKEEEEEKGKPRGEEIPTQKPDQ
Method in brief: as §1

PDE9A = PDE9A (Homo sapiens, UniProt O76083); assay: PDE isoform selectivity, IMAP FP assay; type: biochemical; conditions: read-out: % inhibition at 50 μM, PDE9A (cGMP)
Method in brief: as §1

[1] = system: all other PDE isozymes, including PDE6 and PDE11; assay: PDE isozyme selectivity panel; type: biochemical, human; conditions: concentrations up to 50 μM
PDE3B = PDE3B (Homo sapiens, UniProt Q13370); assay: PDE isoform selectivity, IMAP FP assay; type: biochemical
Method in brief: as §1

PDE6C = PDE6C (Homo sapiens, UniProt P51160); assay: PDE isoform selectivity, IMAP FP assay; type: biochemical; conditions: read-out: % inhibition at 50 μM, PDE6C (cGMP)
Method in brief: as §1

PDE10A = PDE10A (Homo sapiens, UniProt Q9Y233); assay: PDE isoform selectivity, IMAP FP assay; type: biochemical
Sequence of PDE10A (Q9Y233 whole entry, canonical isoform): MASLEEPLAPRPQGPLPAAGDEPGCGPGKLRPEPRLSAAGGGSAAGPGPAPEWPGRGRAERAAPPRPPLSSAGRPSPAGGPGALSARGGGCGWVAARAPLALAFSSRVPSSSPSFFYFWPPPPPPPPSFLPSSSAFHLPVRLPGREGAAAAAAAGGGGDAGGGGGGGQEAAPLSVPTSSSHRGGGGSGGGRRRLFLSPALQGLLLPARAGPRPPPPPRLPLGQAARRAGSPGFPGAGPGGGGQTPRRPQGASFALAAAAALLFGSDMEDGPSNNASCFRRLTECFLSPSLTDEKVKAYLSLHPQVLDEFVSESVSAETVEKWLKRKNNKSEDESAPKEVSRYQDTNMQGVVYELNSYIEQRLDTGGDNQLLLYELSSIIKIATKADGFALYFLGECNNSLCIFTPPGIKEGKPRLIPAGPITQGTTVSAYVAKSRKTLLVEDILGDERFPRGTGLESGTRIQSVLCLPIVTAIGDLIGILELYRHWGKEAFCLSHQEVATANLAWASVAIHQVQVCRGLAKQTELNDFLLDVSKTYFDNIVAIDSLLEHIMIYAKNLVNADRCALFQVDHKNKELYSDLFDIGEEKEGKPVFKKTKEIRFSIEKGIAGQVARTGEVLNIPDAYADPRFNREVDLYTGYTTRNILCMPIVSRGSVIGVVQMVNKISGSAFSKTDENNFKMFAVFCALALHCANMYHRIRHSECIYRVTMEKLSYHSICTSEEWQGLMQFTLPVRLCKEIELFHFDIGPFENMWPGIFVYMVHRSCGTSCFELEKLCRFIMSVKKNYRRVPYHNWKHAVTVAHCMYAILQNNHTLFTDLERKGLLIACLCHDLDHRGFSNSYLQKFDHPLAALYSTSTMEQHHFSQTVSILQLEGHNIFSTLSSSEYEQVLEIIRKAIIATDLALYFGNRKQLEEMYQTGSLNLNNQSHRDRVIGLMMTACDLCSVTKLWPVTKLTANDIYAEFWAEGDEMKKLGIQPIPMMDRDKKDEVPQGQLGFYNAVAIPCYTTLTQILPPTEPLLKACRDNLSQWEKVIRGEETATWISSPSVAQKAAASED
Method in brief: as §1

[2] = system: intracellular cGMP levels in HEK293 cells; assay: Luciferase cGMP biosensor assay; type: cell-based, human; conditions: for relative potency/efficacy in increasing intracellular cGMP levels: comparison among tadalafil, celecoxib, 11 and 19; for intracellular cGMP levels (luminescence), concentration dependence: pretreated with sodium nitroprusside
Method in brief: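 HEK293 cells stably expressing a GloSensor cGMP-40F construct (human PDE5A GAF-A fused to firefly luciferase) were G418-selected. Cells were seeded at 6×10⁴/well and attached overnight in DMEM + 10% FBS at 37°C, 5% CO2. They were preincubated at room temperature in CO2-independent medium with 10% FBS and 5 mmol/L luciferin. 50 μM sodium nitroprusside was added together with test compound, and luminescence was read every minute for 1 h.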

PDE11A = PDE11A (Homo sapiens, UniProt Q9HCR9); assay: PDE isoform selectivity, IMAP FP assay; type: biochemical
Sequence of PDE11A (Q9HCR9 whole entry, canonical isoform): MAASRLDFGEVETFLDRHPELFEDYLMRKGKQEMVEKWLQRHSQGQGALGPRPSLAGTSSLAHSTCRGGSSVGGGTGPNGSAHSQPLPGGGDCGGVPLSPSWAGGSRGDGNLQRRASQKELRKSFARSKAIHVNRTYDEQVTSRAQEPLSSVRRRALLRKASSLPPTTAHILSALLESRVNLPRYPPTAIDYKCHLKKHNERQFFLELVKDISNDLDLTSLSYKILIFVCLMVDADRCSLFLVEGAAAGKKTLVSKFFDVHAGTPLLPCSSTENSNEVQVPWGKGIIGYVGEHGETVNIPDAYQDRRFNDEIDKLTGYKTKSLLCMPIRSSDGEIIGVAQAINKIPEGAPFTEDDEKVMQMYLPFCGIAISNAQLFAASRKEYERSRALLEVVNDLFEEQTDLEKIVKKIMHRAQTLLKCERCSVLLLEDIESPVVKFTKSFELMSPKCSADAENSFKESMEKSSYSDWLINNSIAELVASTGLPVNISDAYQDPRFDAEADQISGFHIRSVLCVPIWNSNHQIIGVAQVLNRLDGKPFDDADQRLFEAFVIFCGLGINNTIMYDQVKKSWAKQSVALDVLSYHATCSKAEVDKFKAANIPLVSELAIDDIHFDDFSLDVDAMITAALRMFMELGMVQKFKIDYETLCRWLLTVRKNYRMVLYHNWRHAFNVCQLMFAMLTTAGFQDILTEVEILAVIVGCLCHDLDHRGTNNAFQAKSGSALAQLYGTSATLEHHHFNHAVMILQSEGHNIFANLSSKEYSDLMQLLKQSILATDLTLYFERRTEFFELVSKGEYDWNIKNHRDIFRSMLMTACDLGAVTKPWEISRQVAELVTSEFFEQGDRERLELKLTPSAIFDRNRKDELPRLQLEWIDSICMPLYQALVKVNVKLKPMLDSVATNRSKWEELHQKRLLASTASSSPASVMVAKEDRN
Method in brief: as §1

human recombinant PDE5 = human recombinant PDE5 (Homo sapiens, UniProt O76074); assay: PDE5 inhibition, IMAP fluorescence polarization assay; type: biochemical; conditions: for fold reduction in PDE5 inhibitory potency compared to compound 7: vs compound 7 (4-COOH, 4-chlorophenyl); for reduction in PDE5 inhibitory activity of pyrazole vs pyrazoline: compounds 34 and 35 compared to compounds 1 and 4; for PDE5 inhibitory activity (in words): SAR statement vs parent compound
PDE8A = PDE8A (Homo sapiens, UniProt O60658); assay: PDE isoform selectivity, IMAP FP assay; type: biochemical; conditions: read-out: % inhibition at 50 μM, PDE8A (cAMP)
Method in brief: as §1

PDE1A = PDE1A (Homo sapiens, UniProt P54750); assay: PDE isoform selectivity, IMAP FP assay; type: biochemical
Sequence of PDE1A (P54750 whole entry, canonical isoform): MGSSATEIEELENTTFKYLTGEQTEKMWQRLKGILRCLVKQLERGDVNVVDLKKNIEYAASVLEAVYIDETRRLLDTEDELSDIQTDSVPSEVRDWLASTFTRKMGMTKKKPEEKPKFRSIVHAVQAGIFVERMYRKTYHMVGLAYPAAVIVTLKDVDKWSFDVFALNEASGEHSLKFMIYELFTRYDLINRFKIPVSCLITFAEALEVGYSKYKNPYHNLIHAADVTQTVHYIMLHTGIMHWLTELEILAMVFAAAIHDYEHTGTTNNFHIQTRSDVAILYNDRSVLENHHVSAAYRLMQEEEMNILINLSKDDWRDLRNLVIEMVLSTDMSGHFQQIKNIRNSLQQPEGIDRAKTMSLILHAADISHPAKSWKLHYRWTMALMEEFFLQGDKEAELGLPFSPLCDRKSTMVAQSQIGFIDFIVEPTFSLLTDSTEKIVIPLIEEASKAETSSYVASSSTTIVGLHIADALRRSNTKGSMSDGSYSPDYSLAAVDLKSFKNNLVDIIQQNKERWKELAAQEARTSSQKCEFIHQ
Method in brief: as §1

PDE2A = PDE2A (Homo sapiens, UniProt O00408); assay: PDE isoform selectivity, IMAP FP assay; type: biochemical
Sequence of PDE2A (O00408 whole entry, canonical isoform): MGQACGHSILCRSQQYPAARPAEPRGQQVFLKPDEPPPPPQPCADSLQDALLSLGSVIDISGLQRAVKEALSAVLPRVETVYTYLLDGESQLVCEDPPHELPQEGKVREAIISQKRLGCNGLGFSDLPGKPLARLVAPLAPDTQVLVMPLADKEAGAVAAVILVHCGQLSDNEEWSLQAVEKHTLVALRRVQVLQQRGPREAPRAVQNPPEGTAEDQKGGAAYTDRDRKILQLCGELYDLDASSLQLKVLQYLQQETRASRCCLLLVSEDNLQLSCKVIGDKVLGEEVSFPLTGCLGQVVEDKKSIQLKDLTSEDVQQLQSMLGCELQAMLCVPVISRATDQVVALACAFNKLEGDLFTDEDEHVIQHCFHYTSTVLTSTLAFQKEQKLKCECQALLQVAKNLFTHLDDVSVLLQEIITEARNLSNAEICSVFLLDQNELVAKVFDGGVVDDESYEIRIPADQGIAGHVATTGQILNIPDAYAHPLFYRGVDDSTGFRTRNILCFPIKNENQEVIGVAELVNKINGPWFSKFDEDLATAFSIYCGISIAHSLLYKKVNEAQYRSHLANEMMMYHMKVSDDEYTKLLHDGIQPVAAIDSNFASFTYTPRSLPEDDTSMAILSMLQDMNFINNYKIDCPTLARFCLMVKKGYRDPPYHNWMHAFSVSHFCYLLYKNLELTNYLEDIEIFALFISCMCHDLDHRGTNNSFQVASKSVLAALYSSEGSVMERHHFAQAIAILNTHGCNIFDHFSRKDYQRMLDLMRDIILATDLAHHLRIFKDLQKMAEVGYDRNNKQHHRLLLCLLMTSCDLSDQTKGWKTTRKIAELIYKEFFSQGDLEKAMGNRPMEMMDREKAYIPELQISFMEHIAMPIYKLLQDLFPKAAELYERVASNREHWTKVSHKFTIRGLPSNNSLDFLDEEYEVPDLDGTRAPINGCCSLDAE

COX-1 = biological target: T1, COX-1 (Ovis aries, UniProt P05979); assay: COX-1 colorimetric assay; type: biochemical, ovine; conditions: screening concentration 100 μM
T1 sequence (P05979 25-600): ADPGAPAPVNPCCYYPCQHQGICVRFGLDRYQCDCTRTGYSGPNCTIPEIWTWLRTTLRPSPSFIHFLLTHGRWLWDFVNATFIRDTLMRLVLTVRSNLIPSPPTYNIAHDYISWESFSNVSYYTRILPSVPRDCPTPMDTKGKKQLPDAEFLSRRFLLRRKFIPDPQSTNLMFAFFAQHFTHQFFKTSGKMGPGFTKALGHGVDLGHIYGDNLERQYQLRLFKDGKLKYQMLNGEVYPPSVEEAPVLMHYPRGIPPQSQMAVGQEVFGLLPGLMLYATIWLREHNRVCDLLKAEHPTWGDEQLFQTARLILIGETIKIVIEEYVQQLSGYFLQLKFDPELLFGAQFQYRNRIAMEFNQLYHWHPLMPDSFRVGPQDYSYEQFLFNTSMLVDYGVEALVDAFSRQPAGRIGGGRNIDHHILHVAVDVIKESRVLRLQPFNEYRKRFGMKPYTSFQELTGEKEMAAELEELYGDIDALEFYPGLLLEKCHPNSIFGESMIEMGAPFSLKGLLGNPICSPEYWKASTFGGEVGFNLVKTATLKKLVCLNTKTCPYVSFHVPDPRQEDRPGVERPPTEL
Method in brief: (§2)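 Ovine COX-1 or COX-2 was diluted with hemin in 0.1 M Tris-HCl, pH 8. Test compound or vehicle was preincubated with enzyme for 5 min at 25°C. Colorimetric substrate was added, then arachidonic acid, and the reaction ran 5 min more at 25°C. Activity was read as substrate absorbance at 590 nm.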

COX-2 = biological target: T2, COX-2 (Ovis aries, UniProt P79208); assay: COX-2 colorimetric assay; type: biochemical, ovine
T2 sequence (P79208 17-603): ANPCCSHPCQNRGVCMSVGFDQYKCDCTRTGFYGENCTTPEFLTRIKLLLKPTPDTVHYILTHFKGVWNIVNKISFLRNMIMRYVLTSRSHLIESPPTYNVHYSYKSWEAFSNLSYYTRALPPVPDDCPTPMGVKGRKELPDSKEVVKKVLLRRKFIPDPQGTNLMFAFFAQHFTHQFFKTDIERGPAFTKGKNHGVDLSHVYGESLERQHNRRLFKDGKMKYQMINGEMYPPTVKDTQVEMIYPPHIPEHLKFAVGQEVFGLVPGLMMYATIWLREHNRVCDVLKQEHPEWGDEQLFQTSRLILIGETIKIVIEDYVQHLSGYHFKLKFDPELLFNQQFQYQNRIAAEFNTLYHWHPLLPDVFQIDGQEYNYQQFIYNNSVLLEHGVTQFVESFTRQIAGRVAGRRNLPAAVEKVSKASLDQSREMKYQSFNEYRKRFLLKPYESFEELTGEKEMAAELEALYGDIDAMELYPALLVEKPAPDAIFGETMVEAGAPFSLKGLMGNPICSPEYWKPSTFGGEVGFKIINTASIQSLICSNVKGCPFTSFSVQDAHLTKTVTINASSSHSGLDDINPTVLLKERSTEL
Method in brief: as §2

[3] = read-out: PDE5 % inh at 50 (μM)

inhibition at 50 µM (PDE4B2): 1.6%
inhibition at 50 µM (PDE7A): 9.1%
inhibition at 50 µM (PDE3A; read-out: % inhibition at 50 μM, PDE3A (cAMP)): 12.4%
inhibition at 50 µM (PDE3A; read-out: % inhibition at 50 μM, PDE3A (cGMP)): 36.2%
inhibition at 50 µM (PDE9A): 10.7%
inhibition at 50 µM (PDE3B; read-out: % inhibition at 50 μM, PDE3B (cAMP)): 6.7%
inhibition at 50 µM (PDE3B; read-out: % inhibition at 50 μM, PDE3B (cGMP)): 15.7%
inhibition at 50 µM (PDE6C): 16.2%
inhibition at 50 µM (PDE10A; read-out: % inhibition at 50 μM, PDE10A (cAMP)): 3.6%
inhibition at 50 µM (PDE10A; read-out: % inhibition at 50 μM, PDE10A (cGMP)): 4.5%
inhibition at 50 µM (PDE11A; read-out: % inhibition at 50 μM, PDE11A (cAMP)): 0.9%
inhibition at 50 µM (PDE11A; read-out: % inhibition at 50 μM, PDE11A (cGMP)): 5.9%
IC50 (human recombinant PDE5): 2.7 µM
inhibition at 50 µM (human recombinant PDE5; read-out: % inhibition at 50 μM, PDE5A (cGMP)): 97%
inhibition at 50 µM (human recombinant PDE5; [3]): 97%
inhibition at 50 µM (PDE8A): 4%
inhibition at 50 µM (PDE1A; read-out: % inhibition at 50 μM, PDE1A (cAMP)): 2.6%
inhibition at 50 µM (PDE1A; read-out: % inhibition at 50 μM, PDE1A (cGMP)): 22%
inhibition at 50 µM (PDE2A; read-out: % inhibition at 50 μM, PDE2A (cAMP)): 5.6%
inhibition at 50 µM (PDE2A; read-out: % inhibition at 50 μM, PDE2A (cGMP)): 19.9%
Compound: CC(C)(C)C1=NN(c2ccc(C(=O)O)cc2)C(c2ccc(Cl)cc2Cl)C1 (stereo not shown) [Compound 11, 4-(3-(tert-Butyl)-5-(2,4-dichlorophenyl)-4,5-dihydro-1H-pyrazol-1-yl) benzoic acid]
effect on activity of all other PDE isozymes [1]: without significantly affecting the activity
relative potency/efficacy in increasing intracellular cGMP levels [2]: substantially higher efficacy; also recorded: higher cellular potency
intracellular cGMP levels (luminescence), concentration dependence [2]: concentration-dependent increase

inhibition at 50 µM (human recombinant PDE5; [3]): 95.3%
Compound: CCOc1ccc(C2CC(C(C)(C)C)=NN2c2ccc(C(=O)O)cc2)cc1 (stereo not shown) [Compound 19, 4-(3-(tert-Butyl)-5-(4-ethoxyphenyl)-4,5-dihydro-1H-pyrazol-1-yl)benzoic acid]
relative potency/efficacy in increasing intracellular cGMP levels [2]: substantially higher efficacy
intracellular cGMP levels (luminescence), concentration dependence [2]: concentration-dependent increase

fold improvement in PDE5 inhibitory activity compared to celecoxib (human recombinant PDE5; ratio of IC50 vs celecoxib): 4 fold
inhibition at 50 µM (human recombinant PDE5; [3]): 93%
COX1 inhibition at 100 μM (COX-1): no COX inhibition
COX2 inhibition at 100 μM (COX-2; screening concentration 100 μM): no COX inhibition
Compound: Cc1ccc(C2CC(C(C)(C)C)=NN2c2ccc(C(=O)O)cc2)cc1 (stereo not shown) [Compound 22, 4-(3-tert-Butyl-5-p-tolyl-4,5-dihydro-1H-pyrazol-1-yl)benzoic acid]

IC50 (human recombinant PDE5): 9.3 µM
inhibition at 50 µM (human recombinant PDE5; [3]): 80%
IC50 (COX-2): 80 µM
Compound: CC(C)(C)C1=NN(c2ccc(S(=O)(=O)O)cc2)C(c2ccc(F)cc2)C1 (stereo not shown) [Compound 31, 4-(3-tert-Butyl-5-(4-fluorophenyl)-4,5-dihydro-1H-pyrazol-1-yl) benzenesulfonic acid]

IC50 (human recombinant PDE5): 8.7 µM
inhibition at 50 µM (human recombinant PDE5; [3]): 85%
fold reduction in PDE5 inhibitory potency compared to compound 7 (human recombinant PDE5): about 2 fold
IC50 (COX-2): 85 µM
Compound: CC(C)(C)C1=NN(c2ccc(S(=O)(=O)O)cc2)C(c2ccc(Cl)cc2)C1 (stereo not shown) [Compound 32, 4-(3-tert-Butyl-5-(4-chlorophenyl)-4,5-dihydro-1H-pyrazol-1-yl)benzenesulfonic acid]

IC50 (human recombinant PDE5): 48.7 µM
inhibition at 50 µM (human recombinant PDE5; [3]): 57.5%
fold reduction in PDE5 inhibitory potency compared to compound 7 (human recombinant PDE5): about 15 fold
IC50 (COX-2): 34 µM
Compound: CC(C)(C)C1=NN(c2ccc(S(N)(=O)=O)cc2)C(c2ccc(Cl)cc2)C1 (stereo not shown) [Compound 33, 4-(3-tert-Butyl-5-(4-chlorophenyl)-4,5-dihydro-1H-pyrazol-1-yl)benzenesulfonamide]

IC50 (human recombinant PDE5): 18.9 µM
reduction in PDE5 inhibitory activity of pyrazole vs pyrazoline (human recombinant PDE5): 3–4 times
inhibition at 50 µM (human recombinant PDE5; [3]): 72%
Compound: CC(C)(C)c1cc(-c2ccccc2)n(-c2ccc(C(=O)O)cc2)n1 [Compound 34, 4-(3-tert-Butyl-5-phenyl-1H-pyrazol-1-yl)benzoic acid]

IC50 (human recombinant PDE5): 31.3 µM
reduction in PDE5 inhibitory activity of pyrazole vs pyrazoline (human recombinant PDE5): 3–4 times
inhibition at 50 µM (human recombinant PDE5; [3]): 75%
Compound: CC(C)(C)c1cc(-c2ccc(F)cc2)n(-c2ccc(C(=O)O)cc2)n1 [Compound 35, 4-(3-tert-Butyl-5-(4-fluorophenyl)-1H-pyrazol-1-yl) benzoic acid]

PDE5 inhibitory activity (in words) (human recombinant PDE5): diminished the PDE5 inhibitory activity
inhibition at 50 µM (human recombinant PDE5; [3]): 10.5%
Compound: CCOC(=O)c1ccc(N2N=C(C(C)(C)C)CC2c2ccc(Cl)cc2)cc1 (stereo not shown) [Compound 36, Ethyl 4-(3-tert-butyl-5-(4-chlorophenyl)-4,5-dihydro-1H-pyrazol-1-yl)benzoate]

PDE5 inhibitory activity (in words) (human recombinant PDE5): diminished the PDE5 inhibitory activity
inhibition at 50 µM (human recombinant PDE5; [3]): 16%
Compound: CCOC(=O)c1ccc(N2N=C(C(C)(C)C)CC2c2cccc([N+](=O)[O-])c2)cc1 (stereo not shown) [Compound 37, Ethyl 4-(3-tert-butyl-5-(3-nitrophenyl)-4,5-dihydro-1H-pyrazol-1-yl)benzoate]

Compound: CN1CC(=O)N2[C@H](c3ccc4c(c3)OCO4)c3[nH]c4ccccc4c3C[C@@H]2C1=O [Tadalafil, tadalafil, reference compound]
intracellular cGMP levels (luminescence), concentration dependence [2]: concentration-dependent increase
